Assay outcomes deposited in PubChem by The Scripps Research Institute Molecular Screening Center.
Most compounds without a hit are left out; they make up all but 1.8% or so of the library.
CHRM5 antagonist = human M5 muscarinic receptor antagonists, primary screen, CHO cells, Fluo-8 calcium fluorescence. Muscarinic acetylcholine receptor M5 (Homo sapiens), P08912. CHO-hM5 cells, ACh EC80. inhibition, % at 3 µM. actives 0.59% (n = 360,000);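 active = inhibition above a per-plate cutoff, the mean of that plate's test compounds plus 3 SD, cut at about 27% in these data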;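 also: 0% = acetylcholine EC80 with DMSO and 100% = DMSO without agonist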
M4 PAM = human M4 muscarinic receptor positive allosteric modulators, primary screen, CHO-K1 cells, Fluo-8 calcium fluorescence | actives 0.4% (n = 360,000) | Muscarinic acetylcholine receptor M4 (Homo sapiens), P08173 | CHO-K1 hM4/Gqi5, ACh EC20; 0% = ACh EC20, 100% = maximal ACh | activation, % at 3 µM | AID 624126, 2012;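 active = activation above its plate's cutoff, the mean activation of sample wells plus 3 SD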
Target sequence (P08173 whole entry, looked up): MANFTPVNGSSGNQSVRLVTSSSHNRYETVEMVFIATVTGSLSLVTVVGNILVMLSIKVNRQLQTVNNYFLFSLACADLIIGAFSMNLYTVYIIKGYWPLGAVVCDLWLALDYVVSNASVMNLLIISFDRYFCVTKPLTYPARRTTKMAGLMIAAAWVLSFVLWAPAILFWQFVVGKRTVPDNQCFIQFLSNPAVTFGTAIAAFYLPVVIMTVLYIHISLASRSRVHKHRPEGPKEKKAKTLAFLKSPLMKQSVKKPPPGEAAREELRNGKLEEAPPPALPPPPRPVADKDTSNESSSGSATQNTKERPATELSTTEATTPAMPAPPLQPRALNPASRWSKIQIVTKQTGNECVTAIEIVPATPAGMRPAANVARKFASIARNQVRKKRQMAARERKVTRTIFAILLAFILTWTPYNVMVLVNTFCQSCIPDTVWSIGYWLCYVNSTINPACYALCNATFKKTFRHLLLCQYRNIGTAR
CHRM4 antagonist = human M4 muscarinic receptor antagonists, primary screen, CHO cells, Fluo-8 calcium fluorescence; Muscarinic acetylcholine receptor M4 (Homo sapiens), P08173; CHO-hM4 cells, ACh EC80; inhibition, % at 3 µM; actives 0.73% (n = 360,000);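 active = inhibition above its plate's cutoff, the mean inhibition of sample wells plus 3 SD, cut at about 27% in these data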;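 also: 0% = acetylcholine EC80 with DMSO and 100% = DMSO without agonist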
M5 ag = human M5 muscarinic receptor agonists, primary screen, CHO-K1 cells, Fluo-8 calcium fluorescence; CHO-K1 hM5 cells; 0% DMSO wells, 100% maximal acetylcholine response; AID 624037, 2012; activation, % at 3 µM; Muscarinic acetylcholine receptor M5 (Homo sapiens), P08912; actives 0.19% (n = 360,000);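 active = activation above the run's mean over test compounds plus 3 SD, cut at about 23% in these data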;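 also: signal is peak over basal fluorescence ratio across the kinetic read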
CHRM5 PAM = human M5 muscarinic receptor positive allosteric modulators, primary screen, CHO-K1 cells, Fluo-8 calcium fluorescence. Muscarinic acetylcholine receptor M5 (Homo sapiens), P08912. CHO-K1 hM5, ACh EC20 PAM; 0% = ACh EC20, 100% = ACh EC100. activation, % at 3 µM. actives 0.3% (n = 360,000). AID 624038, 2012;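 active = activation above the run cutoff, the mean activation of all test compounds plus 3 SD, cut at about 18% in these data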
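Replicates: One well per compound, no replicates | System: Human M5 receptor in CHO-K1 cells | Benchmarks: Low control EC20 acetylcholine (0%), high control EC100 acetylcholine (100%) | Probe or stimulus: Acetylcholine, EC20 level | Times: Fluo-8 loading 80 min at 37 °C plus 30 min room temperature | Signal: Intracellular calcium via Fluo-8 fluorescence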
CHRM4 agonist = human M4 muscarinic receptor agonists, primary screen, CHO-K1 cells, Fluo-8 calcium fluorescence. Muscarinic acetylcholine receptor M4 (Homo sapiens), P08173. activation, % at 3 µM. CHO-K1 hM4/Gqi5; vehicle 0%, full acetylcholine response 100%. actives 0.14% (n = 360,000);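 active = activation above the run mean over all test wells plus 3 SD, cut at about 32% in these data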;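 also: peak over basal fluorescence ratio per well then scaled between controls; 0% = DMSO wells and 100% = acetylcholine at EC100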
Starred values were filed as active, the others as inactive; ! = not active in a repeat.

SMILES	CHRM5 antagonist	M4 PAM	CHRM4 antagonist	M5 ag	CHRM5 PAM	CHRM4 agonist
O=C(Nc1cc(C2CC2)nn1-c1ccccc1)c1ccc(F)cc1	18.0	4.0	-4.2	0.5	0.2	0.7
Cc1c(S(=O)(=O)Nc2ccc(Oc3ccccc3)cc2)c(=O)n(C)c(=O)n1C	5.6	-8.2	5.8	-0.3	-7.6	4.3
CCCCNC(=S)NCC(c1ccccc1)c1c[nH]c2ccccc12 (centres undefined)	18.3	-7.3	0.0	-7.0	-14.1	2.2
CC(C)Cn1c(-c2csc3c2CCCC3)n[nH]c1=S	14.7	-16.2	29.9*	-7.6	-23.0	-1.8
CCN1C(=O)/C(=C/C=C2/SCCN2C)SC1=S	-1.5	-5.5	-0.4	4.9	-11.5	4.0
Cc1ccc(S(=O)(=O)N2CCCCC2)cc1C(=O)NCCN1CCOCC1	-2.0	4.0	-8.8	-0.7	7.3	0.4
S=C(NCc1ccc(Cl)cc1)Nc1ccc(Cl)cc1Cl	15.4	-10.9	9.4	-0.5	-17.4	8.7
COC(=O)c1cc2c(ccn2-c2ccc(F)cc2)n1C(C)C	-1.3	9.1	-13.1	-1.9	34.4*	-1.7
COc1cc(C(c2c(C(=O)O)[nH]c3ccccc23)c2c(C(=O)O)[nH]c3ccccc23)ccc1OCc1ccccc1	3.7	-6.9	3.7	-5.5	0.0	0.5
Nc1nc(N)c(N=O)c(Nc2ccc(Cl)c(Cl)c2)n1	2.4	21.4	-12.0	51.6*	-1.3	18.8
NS(=O)(=O)c1ccc(CCNCc2cc(Br)ccc2OCc2ccccc2F)cc1	28.4*	-15.8	27.7*	0.4	-20.1	29.8
COc1ccc(S(=O)(=O)NC(=O)C2(C)CCN2C(=O)CCC2CCCC2)cc1OC (centres undefined)	1.8	-1.4	4.5	-0.1	-8.0	0.7
O=C(Cn1nc([N+](=O)[O-])nc1Br)NC(c1ccccc1)c1ccccc1	7.9	-7.0	30.0*	-1.1	-4.0	2.3
COc1ccccc1CNc1ccc([N+](=O)[O-])cc1C	32.8*	-11.9	3.1	-4.9	-15.4	13.3
COc1ccc(OC)c(NC(=O)CSc2nc3nc(C)cc(C)n3n2)c1	4.2	7.1	2.8	2.7	1.2	1.4
O=C(c1ccc(Cl)cc1)C1CCN(Cc2ccccc2)CC1	-8.1	-14.1	0.1	-22.6	-11.7	1.5
CSc1nc(-c2ccc(Cl)cc2)c(C#N)c(=O)n1C	-3.1	20.1*	-10.0	2.9	4.4	1.8
O=C1CN(C(=O)c2c(F)cccc2F)C(c2ccc(F)cc2)c2cc(F)ccc2N1 (centres undefined)	-0.9	2.3	-14.3	2.4	-1.5	6.5
CCN(CC)c1ccc(/C=C(\C#N)C(=O)c2ccc(Br)cc2)cc1	70.2*	-10.1	51.2*	108.0*	-17.8	58.3*
CC1(C)Cc2c(cnn2-c2ccccc2)C(=O)/C1=N\NC(=O)c1ccncc1	-5.2	18.0*	2.2	2.6	1.3	1.4
Cc1ccc(C)c(S(=O)(=O)N2CCN(C(=O)CCC(=O)c3cc(C)sc3C)CC2)c1	2.2	-7.5	1.3	-4.7	-4.0	8.3
Oc1ccc(Nc2nc3ccccc3nc2Nc2ccc(O)cc2)cc1	4.7	-12.1	27.3*	3.9	-7.5	3.7
Cc1[nH]nc(-c2ccc(OCc3cnn(-c4ccccc4)c3)cc2O)c1Oc1ccccc1F	-6.0	23.7*	-0.7	1.6	-1.0	1.7
O=C(NCCN1CCN(Cc2ccccc2)CC1)Nc1cc(Cl)cc(Cl)c1	21.5	-53.0	43.5*	12.6	-28.1	44.9*
COc1ccc(OC)c(C(=O)CCCC(=O)c2cc(OC)ccc2OC)c1	3.6	-5.7	30.8*	-4.7	-5.4	1.7
SMILES	CHRM5 antagonist	M4 PAM	CHRM4 antagonist	M5 ag	CHRM5 PAM	CHRM4 agonist
CN1CCN(Cc2nc3ccccc3c(=O)n2Cc2nc(-c3ccc4ccccc4c3)cs2)CC1	12.0	21.7*!	-2.0	-9.2	6.8	4.7
CCC1CCCCN1S(=O)(=O)c1ccc(S(=O)(=O)N(Cc2ccccn2)CC2CCCO2)cc1 (centres undefined)	4.5	-16.1	6.3	-2.7	-5.1	5.6
CSCCC(NC(=O)c1ccco1)C(=O)NC1CCC(C)CC1 (centres undefined)	6.2	0.5	12.7	0.3	8.6	1.0
COc1ccc(-n2nnnc2C(c2ccccc2OC(F)(F)F)N2CCN(C/C=C/c3ccccc3)CC2)cc1 (centres undefined)	5.0	-7.8	-25.9	-6.4	-19.4	0.5
CN(C)c1ccc(C=Cc2nccc3ccccc23)cc1	28.9*	-16.6	22.9	29.0*	-19.3	36.1*
COc1ccc(CC(=O)OC(C)C(=O)Nc2c(C)n(C)n(-c3ccccc3)c2=O)cc1OC (centres undefined)	14.1	6.2	-1.0	-0.8	2.0	0.5
O=C(NCCc1ccc(Cl)cc1)C1CCCO1 (centres undefined)	60.5*	-19.3	97.2*	-10.1	-23.0	0.3
Cc1cc(NC(=O)COc2ccc(F)c(Cl)c2)no1	-0.1	19.3*	-9.3	-2.4	-2.2	2.4
Cc1cccc(C)c1NC(=O)C(c1ccc(C#N)cc1)n1c(=O)c(-c2cc3ccccc3[nH]2)nc2ccccc21 (centres undefined)	5.8	-0.9	12.3	0.7	0.9	2.2
Cc1cc(C)n(-c2nc(Nc3ccccc3)nc(-n3nc(C)cc3C)n2)n1	-5.1	1.1	17.4	1.1	4.5	-0.5
O=C(N/N=C1/CCSC1)c1cc(Br)ccc1O	45.5*	-4.0	-5.3	-0.6	-17.8	8.3
N#Cc1ccccc1OCC(=O)OCC(=O)NC1CCS(=O)(=O)C1 (centres undefined)	6.2	11.3	-3.1	0.1	-3.8	1.8
Cc1cc([N+](=O)[O-])ccc1NCc1ccccc1	11.9	-15.4	16.4	-6.5	-20.6	11.1
CC(C)(C)NS(=O)(=O)c1ccc(NC(=O)Cc2ccccc2[N+](=O)[O-])cc1	-13.2	19.8*	-4.6	0.0	1.3	8.9
Cc1ccc(NS(=O)(=O)c2cc(Br)cnc2N)cc1C	99.6*	-14.5	97.4*	-9.7	-18.3	2.8
COC(=O)Cc1ccc(OC2(C)CCN(Cc3ccc(-c4ccccn4)cc3)C2)cc1 (centres undefined)	1.2	-13.4	33.7*	-1.7	-6.8	3.7
